Measured values reported in PMC4873341 (Molecular cancer therapeutics, 2016).
pEC50, pIC50: −log10 of the molar value. Read-outs that look alike come from different tables or passages of the source.

Legend:
[1] = tested on: Hh pathway; format: cell-based; settings: for Hh pathway inhibition by single drug at subtherapeutic dose: posaconazole 1 μM, KAAD-cyclopamine 10 nM, vismodegib 20 nM, SHHN CM; for Induction of Hh pathway activation by sterol alone: Shh-Light2 cells, absence of SHHN conditioned medium
[2] = target: SMO (Mus musculus, UniProt P56726); test: Fluorescent BODIPY-cyclopamine competition assay; format: binding; settings: BODIPY-cyclopamine 5 nM
SMO, sequence (P56726 33-793): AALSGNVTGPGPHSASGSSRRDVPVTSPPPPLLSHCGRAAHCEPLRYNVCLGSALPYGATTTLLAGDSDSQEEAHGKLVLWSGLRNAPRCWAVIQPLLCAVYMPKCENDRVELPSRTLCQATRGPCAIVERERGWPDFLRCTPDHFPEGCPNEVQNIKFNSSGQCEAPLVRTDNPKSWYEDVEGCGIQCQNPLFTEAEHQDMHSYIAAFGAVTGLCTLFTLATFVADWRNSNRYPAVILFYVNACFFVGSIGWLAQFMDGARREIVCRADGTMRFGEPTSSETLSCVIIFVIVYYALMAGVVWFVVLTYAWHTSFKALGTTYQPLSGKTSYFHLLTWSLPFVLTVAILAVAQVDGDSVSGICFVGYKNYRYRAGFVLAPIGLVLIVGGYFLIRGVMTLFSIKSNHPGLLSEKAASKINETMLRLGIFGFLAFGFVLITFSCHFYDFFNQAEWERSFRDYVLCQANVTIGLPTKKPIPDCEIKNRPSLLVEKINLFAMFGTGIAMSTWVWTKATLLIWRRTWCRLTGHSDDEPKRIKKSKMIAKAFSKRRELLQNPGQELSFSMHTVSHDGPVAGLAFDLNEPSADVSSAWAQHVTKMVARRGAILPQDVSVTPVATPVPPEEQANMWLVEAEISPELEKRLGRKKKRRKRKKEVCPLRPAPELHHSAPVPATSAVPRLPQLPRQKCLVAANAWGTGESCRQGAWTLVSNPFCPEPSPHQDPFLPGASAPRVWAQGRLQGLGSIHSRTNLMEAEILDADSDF

[3] = tested on: Hh pathway (SMO); test: SHH-Light2 reporter assay stimulated with SAG; format: cell-based; settings: for pEC50: read-out: EC50 of SAG
[4] = tested on: ASZ and BSZ basal cell carcinoma cells; test: Quantitative PCR of Gli1 transcript in ASZ and BSZ basal cell carcinoma cells; format: cell-based, murine; settings: posaconazole 1 μM; KAAD-cyclopamine 40 nM; GDC-0449 40 nM; 2 days
[5] = tested on: cytochrome P450 (CYP) 3A4; settings: cited from earlier work
[6] = tested on: CYP2C9; settings: cited from earlier work
[7] = tested on: CYP2C19; settings: cited from earlier work
[8] = tested on: Hh pathway (Ptch-/- murine embryonic fibroblast cells); format: cell-based; settings: Mus musculus, read-out: IC50 of Hh pathway inhibition
[9] = tested on: SMOA1 (SMO W539L) mutant; format: cell-based; settings: Shh-Light2 SmoA1 cells
[10] = tested on: Hh pathway (SMO); test: SHH-Light2 reporter assay stimulated with 20; format: cell-based
[11] = tested on: SMO accumulation in primary cilia; format: cell-based; settings: SHHN and posaconazole 7.5 μM; ~87% with SHHN and vehicle; p < 0.0001
Method in brief: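 NIH-3T3 cells were stimulated with SHHN conditioned medium together with 7.5 μM test compound or vehicle. Cells were immunostained for SMO (rabbit polyclonal, 1:750) and acetylated tubulin (mouse monoclonal, 1:1000), then detected with AlexaFluor 488 and 594 secondaries. Confocal images were scored for the percentage of primary cilia with SMO; mean ± S.D. of at least 7 fields.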

[12] = Plasma pharmacokinetic study, single oral dose; format: in vivo, Balb-c mice; settings: for AUC(0-t) / Cmax: Balb-c, mouse, plasma, po
Method in brief: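 Balb-c mice, given acidified drinking water (pH 2.5), received one oral gavage of test-compound oral suspension diluted in sterile water (30 or 60 mg/kg). Mice were killed at various times. Plasma was extracted with methanol/formic acid containing tolbutamide internal standard and analysed by LC-MS/MS (C18 column). Parameters came from noncompartmental analysis; 3 mice per time point, mean ± S.D.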

[13] = tested on: murine Ptch+/-;p53-/- BCC allografts; test: Tumor growth of subcutaneous BCC allografts; format: in vivo, mice; settings: 30 mg/kg or 60 mg/kg twice-daily, oral gavage; p < 0.005
[14] = tested on: Hh pathway in allografted BCC tumors; test: Gli1 mRNA in allografted BCC tumors; format: in vivo, mice; settings: 30 or 60 mg/kg twice per day by oral gavage for 5 days; p = 0.0224, p = 0.0033
[15] = tested on: BCC tumors; test: Necrosis scoring of H&E sections of BCC tumors; format: in vivo, mice; settings: posaconazole treated vs vehicle control; p = 0.0028
[16] = tested on: drug-resistant SMO mutants (D477G, E522K, G457S, S392N, D388N, N223D, L225R); format: cell-based, murine
[17] = tested on: CYP 1A2; settings: cited from earlier work
[18] = tested on: CYP 2C8; settings: cited from earlier work
[19] = tested on: CYP 2D6; settings: cited from earlier work
[20] = tested on: CYP 2E1; settings: cited from earlier work
[21] = tested on: SMO-G457S; format: cell-based, murine
[22] = increasing concentrations of posaconazole
[23] = higher than human values of ref 41

CC1=C2C[C@H]3[C@@H](CC=C4CC(=O)CC[C@@]43C)[C@@H]2CC[C@]12O[C@@H]1C[C@H](C)CN(CCNC(=O)CCCCCNC(=O)CCc3ccccc3)[C@H]1[C@H]2C [KAAD-cyclopamine]
Hh pathway inhibition by single drug at subtherapeutic dose [1]: partially inhibited the Hh pathway | pIC50 ([1]; read-out: IC50 of Hh pathway inhibition (given as 1x IC50), SHH-Light2 cells): 7.70 | Fluorescence of BODIPY-cyclopamine bound to SMO ([2]; KAAD-cyclopamine 200 nM and 400 nM): reduced the fluorescence of BD bound to SMO to baseline levels | Shift (increase) of the EC50 of SAG ([3]; KAAD-cyclopamine 20 nM (1x IC50)): ~ 3.5 fold | Pathway inhibition as measured by Gli1 mRNA, single drug [4]: significantly inhibited the pathway

CNC1CCC(N(Cc2cccc(-c3ccncc3)c2)C(=O)c2sc3ccccc3c2Cl)CC1 (stereo not drawn) [SAG]
pEC50 ([3]; 0 nM KAAD-cyclopamine): 7.47 | pEC50 ([3]; with 100 nM KAAD-cyclopamine): 6.61

CC(C)CCC[C@@H](C)[C@H]1CC[C@H]2[C@@H]3CC=C4C[C@@H](O)CC[C@]4(C)[C@H]3CC[C@]12C [cholesterol]
Induction of Hh pathway activation by sterol alone [1]: insufficient to induce Hh pathway activation

CC(C)=CCC[C@@H](C)[C@H]1CC[C@H]2[C@@H]3CC=C4C[C@@H](O)CC[C@]4(C)[C@H]3CC[C@]12C [desmosterol]
Induction of Hh pathway activation by sterol alone [1]: insufficient to induce Hh pathway activation

CC(O)C(C)n1ncn(-c2ccc(N3CCN(c4ccc(OCC5COC(Cn6cncn6)(c6ccc(Cl)cc6Cl)O5)cc4)CC3)cc2)c1=O (stereo not drawn) [hydroxy-itraconazole]
CYP3A4 inhibition [5]: strong inhibitors and substrates | CYP2C9 inhibition [6]: weaker inhibitors | CYP2C19 inhibition [7]: weaker inhibitors

CCC(C)n1ncn(-c2ccc(N3CCN(c4ccc(OCC5COC(Cn6cncn6)(c6ccc(Cl)cc6Cl)O5)cc4)CC3)cc2)c1=O (stereo not drawn) [itraconazole]
CYP3A4 inhibition [5]: strong inhibitors and substrates | CYP2C9 inhibition [6]: weaker inhibitors | CYP2C19 inhibition [7]: weaker inhibitors

CC(C)CCC[C@@H](C)[C@H]1CC[C@H]2C3=CC[C@H]4C[C@@H](O)CC[C@]4(C)[C@H]3CC[C@]12C [lathosterol]
Induction of Hh pathway activation by sterol alone [1]: insufficient to induce Hh pathway activation

CC[C@@H]([C@H](C)O)n1ncn(-c2ccc(N3CCN(c4ccc(OC[C@@H]5CO[C@@](Cn6cncn6)(c6ccc(F)cc6F)C5)cc4)CC3)cc2)c1=O [posaconazole]
Decrease of the IC50 of posaconazole by KAAD-cyclopamine ([1]; increasing concentrations of KAAD-cyclopamine): ~ 2.5 fold | Hh pathway inhibition by single drug at subtherapeutic dose [1]: partially inhibited the Hh pathway | pIC50 [8]: 6.01 | Inhibition of pathway activity [9]: no inhibitory effect | Fluorescence of BODIPY-cyclopamine bound to SMO ([2]; increasing concentrations up to 10 μM): did not significantly decrease the fluorescence | Effect on maximal induction of pathway activation by SAG ([3]; posaconazole 0 to 7.5 μM): significantly decreased the maximal induction of pathway activation | Effect on the EC50 of SAG ([3]; posaconazole 0 to 7.5 μM): did not significantly alter the EC50 of SAG | pIC50 ([10]; Shh Light2, read-out: IC50 of pathway activation by 20(S)-hydroxycholesterol): 6.79 | Effect on maximal pathway activation of 20(S)-hydroxycholesterol [10, 22]: decreased maximal pathway activation | Effect on the EC50 of 20(S)-hydroxycholesterol [10, 22]: did not significantly alter the EC50 of the oxysterol | Pathway inhibition as measured by Gli1 mRNA, single drug [4]: significantly inhibited the pathway | Primary cilia with SMO accumulation [11]: ~ 16% | AUC(0-t) ([12]; 30 mg/kg): 245 µg·h/mL | Cmax ([12]; 30 mg/kg): 16100 ng/mL | AUC(0-t) ([12]; 60 mg/kg): 288 µg·h/mL | Cmax ([12]; 60 mg/kg): 15900 ng/mL | AUC0-24h, murine 30 mg/kg relative to human 800 mg single dose [12, 23]: ~ 5 x | Plasma Cmax, murine 30 mg/kg relative to human 800 mg single dose [12, 23]: ~ 12 x | Tumor growth compared to vehicle control [13]: significantly suppressed tumor growth | Hh pathway inhibition in tumors as measured by Gli1 mRNA [14]: significant inhibition of the Hh pathway | Tumor necrosis (necrosis score 0-3) [15]: significant levels of necrosis | Activity against drug-resistant SMO mutants, single drug ([16]; Smo-/- fibroblasts, SHHN CM): showed inhibitory activity against all of the tested drug-resistant SMO mutants | CYP3A4 inhibition [5]: inhibits | CYP2C9 inhibition [6]: does not inhibit | CYP1A2 inhibition [17]: does not inhibit | CYP2C8 inhibition [18]: does not inhibit | CYP2D6 inhibition [19]: does not inhibit | CYP2E1 inhibition [20]: does not inhibit

Cc1c(C(=O)Nc2ccc(N3C[C@@H](C)O[C@@H](C)C3)nc2)cccc1-c1ccc(OC(F)(F)F)cc1 [sonidegib]
Response of sonidegib-resistant SMO mutants ([16]; sonidegib 0.5 μM (~80x IC50)): resistant | Response of SMO-G457S ([21]; sonidegib 0.05 μM): resistant | Response of SMO-G457S ([21]; sonidegib 0.5 μM): inhibited

CS(=O)(=O)c1ccc(C(=O)Nc2ccc(Cl)c(-c3ccccn3)c2)c(Cl)c1 [vismodegib]
Hh pathway inhibition by single drug at subtherapeutic dose [1]: partially inhibited the Hh pathway | Pathway inhibition as measured by Gli1 mRNA, single drug [4]: significantly inhibited the pathway | Response of vismodegib-resistant SMO mutants (D477G, E522K) ([16]; vismodegib 0.5 μM (~40x IC50)): resistant

C[C@@H](c1ncncc1F)[C@](O)(Cn1cncn1)c1ccc(F)cc1F [voriconazole]
pIC50 ([1]; Shh Light2, read-out: No detectable inhibition of the Hh pathway up to): < 4.40
